Reference: ChEMBL document CHEMBL3244321, “Nitramino acids. Synthesis and biological evaluation of 1-nitroproline, 1-nitropipecolic acid, and N-nitrosarcosine” (J Med Chem, 1977)
Active and inactive are the calls of the source. The rule behind the calls is not given here.

Columns and labels:
Candida albicans [1] = assay: Antifungal activity against Candida albicans ATCC 11651 assessed as inhibition of fungal growth up to 100 ug/ml after 16 hrs by spectrophotometer; assay type: functional, organism-based
Summary of the method: (§1)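 Yeast nitrogen base (pH 7.0), with compound at 10, 25, 50 and 100 µg/mL. Incubated 16 h at 37 °C with 150 rpm rotary shaking. Turbidity was read at 600 nm.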

Candida albicans [2] = assay: Antifungal activity against Candida albicans clinical isolate assessed as inhibition of fungal growth up to 100 ug/ml after 16 hrs by spectrophotometer; assay type: functional, organism-based; summary of the method: as §1
Escherichia coli = assay: Antibacterial activity against Escherichia coli ATCC 25922 assessed as inhibition of bacterial growth at up to 100 ug/ml after 16 hrs by spectrophotometer; assay type: functional, organism-based
Summary of the method: (§2)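 Tested at 10, 25, 50 and 100 µg/mL in Mueller-Hinton broth at 37 °C with rotary shaking at 150 rpm. Incubation was 16 h for E. coli and 7 h for P. aeruginosa. Growth was read turbidimetrically at 600 nm.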

Pseudomonas aeruginosa = assay: Antibacterial activity against Pseudomonas aeruginosa ATCC 27853 assessed as inhibition of bacterial growth at up to 100 ug/ml after 7 hrs by spectrophotometer; assay type: functional, organism-based; summary of the method: as §2
[3] = Acute toxicity in ip dosed Swiss-Webster mouse measured after 72 hrs; assay type: organism-based; conditions: in vivo
[4] = system: Mycolicibacterium smegmatis; assay: Antibacterial activity against Mycobacterium smegmatis H607 assessed as inhibition of bacterial growth up to 100 ug/ml after 22 hrs by spectrophotometer; assay type: functional, organism-based
Summary of the method: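 Sauton synthetic medium, with compound at 10, 25, 50 and 100 µg/mL. Incubated 22 h at 37 °C with rotary shaking at 150 rpm. Growth was measured turbidimetrically at 600 nm.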

Salmonella typhimurium [5] = assay: Mutagenicity in Salmonella typhimurium TA100 assessed as revertant colonies at 300 umol incubated under aerobic conditions in dark for 2 days by Ames test in presence of Sprague-Dawley rat liver S9 fraction; assay type: toxicity, organism-based; conditions: salmonella enterica subsp. enterica serovar typhimurium, s9, 48 h
Summary of the method: (§3)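 Ames plate-incorporation assay. Overnight TA-100 nutrient-broth culture, about 10^7 cells per plate. Compound solutions were adjusted to pH 7 and filter-sterilized, then mixed in a histidine-biotin-limited agar overlay on minimal glucose agar, with or without S-9. S-9 was the 9000g supernatant of 25% liver homogenate in 0.15 M KCl from phenobarbital-treated male Sprague-Dawley rats. Plates were incubated aerobically at 37 °C in the dark for 2 days, or anaerobically (Gas-Pak) for 16-17 h and then aerobically for 48 h. Revertants were counted in triplicate and averaged. Matched vehicle/condition background was subtracted.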

Salmonella typhimurium [6] = assay: Mutagenicity in Salmonella typhimurium TA100 assessed as revertant colonies at 300 umol incubated under anaerobic conditions for 16 to 17 hrs followed by 48 hrs under aerobic conditions by Ames test in presence of Sprague-Dawley rat liver S9 fraction; assay type: toxicity, organism-based; conditions: salmonella enterica subsp. enterica serovar typhimurium; summary of the method: as §3
Salmonella typhimurium [7] = assay: Mutagenicity in Salmonella typhimurium TA100 assessed as revertant colonies at 300 umol incubated under aerobic conditions in dark for 2 days by Ames test; assay type: toxicity, organism-based; conditions: salmonella enterica subsp. enterica serovar typhimurium, 48 h; summary of the method: as §3
Salmonella typhimurium [8] = assay: Mutagenicity in Salmonella typhimurium TA100 assessed as revertant colonies at 300 umol incubated under anaerobic conditions for 16 to 17 hrs followed by 48 hrs under aerobic conditions by Ames test; assay type: toxicity, organism-based; conditions: salmonella enterica subsp. enterica serovar typhimurium; summary of the method: as §3

In the case of O=C(O)[C@H]1CCCN1[N+](=O)[O-], the inhibition (Candida albicans [1]) is reported as “inactive”, the inhibition (Candida albicans [2]) is reported as “inactive” and the inhibition (Escherichia coli) is reported as “inactive”. For the same compound, the inhibition (Pseudomonas aeruginosa) was “inactive”, the LD50 at 72 h [3] was 1390 µmol/kg and the inhibition [4] was “inactive”.
With O=C(O)C1CCCCN1[N+](=O)[O-] (racemic) the inhibition (Candida albicans [1]) was “inactive”, the inhibition (Candida albicans [2]) was “inactive” and the Activity (Salmonella typhimurium [5]) was “Non-toxic”. The inhibition (Escherichia coli) was “inactive”, the Activity (Salmonella typhimurium [6]) was “Non-toxic” and the inhibition (Pseudomonas aeruginosa) was “inactive”. For the same compound, the LD50 at 72 h [3] was 2100 µmol/kg, the Activity (Salmonella typhimurium [7]) was “Non-toxic” and the inhibition [4] was “inactive”. For the same compound, the Activity (Salmonella typhimurium [8]) was “Non-toxic”.
In the case of O=C(O)[C@@H]1CCCN1[N+](=O)[O-], the inhibition (Candida albicans [1]) is reported as “inactive”, the inhibition (Candida albicans [2]) is reported as “inactive” and the Activity (Salmonella typhimurium [5]) is reported as “Non-toxic”. The inhibition (Escherichia coli) was “inactive”, the Activity (Salmonella typhimurium [6]) was “Non-toxic” and the inhibition (Pseudomonas aeruginosa) was “inactive”. For the same compound, the LD50 at 72 h [3] was 1170 µmol/kg, the Activity (Salmonella typhimurium [7]) was “Non-toxic” and the inhibition [4] was “inactive”. For the same compound, the Activity (Salmonella typhimurium [8]) was “Non-toxic”.
